From ChEMBL document CHEMBL1938348, “Novel inhibitors of surface layer processing in Clostridium difficile” (Bioorg Med Chem, 2012)
The source made the active and inactive calls. No cut-off for these calls is given here. Where a SMILES comes first, the peptide text is derived from it. The star is where a group is joined. X1 = CCOC(=O)/C=C/[C@H](CO)N*

Experiments:
Conditions in all cases: Clostridioides difficile
[1] = target: T1, Precursor of the S-layer proteins (Clostridium difficile (strain 630)) (UniProt Q183M8); assay: Inhibition of Clostridium difficile 630 S-layer processing of slpA at 100 uM by Western blot analysis
T1 sequence (whole entry): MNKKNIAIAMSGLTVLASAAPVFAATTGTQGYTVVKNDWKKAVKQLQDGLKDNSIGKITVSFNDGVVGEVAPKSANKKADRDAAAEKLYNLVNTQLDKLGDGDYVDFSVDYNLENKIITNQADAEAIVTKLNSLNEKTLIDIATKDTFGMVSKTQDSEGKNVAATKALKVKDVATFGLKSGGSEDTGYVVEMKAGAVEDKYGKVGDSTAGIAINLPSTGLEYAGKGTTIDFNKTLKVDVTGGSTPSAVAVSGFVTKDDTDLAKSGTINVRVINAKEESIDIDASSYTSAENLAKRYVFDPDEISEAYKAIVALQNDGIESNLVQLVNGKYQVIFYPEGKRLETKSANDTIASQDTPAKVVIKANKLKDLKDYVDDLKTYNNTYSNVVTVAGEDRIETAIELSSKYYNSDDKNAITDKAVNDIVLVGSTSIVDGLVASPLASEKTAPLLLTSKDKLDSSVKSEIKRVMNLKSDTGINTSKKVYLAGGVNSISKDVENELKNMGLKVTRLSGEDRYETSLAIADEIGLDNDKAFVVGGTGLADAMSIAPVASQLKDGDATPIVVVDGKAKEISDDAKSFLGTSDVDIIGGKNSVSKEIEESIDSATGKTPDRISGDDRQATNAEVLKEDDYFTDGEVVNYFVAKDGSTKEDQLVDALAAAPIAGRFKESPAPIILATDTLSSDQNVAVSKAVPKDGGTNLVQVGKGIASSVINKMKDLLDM
Method in brief: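 C. difficile strain 630 grown overnight (16 h), anaerobic, 37 °C, in BHI with compound at 100 µM or DMSO vehicle. Surface layer proteins extracted with 0.2 M glycine–HCl pH 2.2 (30 min, room temperature), run on SDS–PAGE and semi-dry blotted to PVDF. Probed with rabbit anti-LMW SLP (1/200,000), then goat anti-rabbit-HRP (1/2000). Chemiluminescence read-out.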

[2] = target: T2, Cell surface protein (Clostridium difficile (strain 630)) (UniProt Q183M1); assay: Binding affinity to Clostridium difficile 630 cwp84 at 74 kDa by Western blot analysis
T2 sequence (whole entry): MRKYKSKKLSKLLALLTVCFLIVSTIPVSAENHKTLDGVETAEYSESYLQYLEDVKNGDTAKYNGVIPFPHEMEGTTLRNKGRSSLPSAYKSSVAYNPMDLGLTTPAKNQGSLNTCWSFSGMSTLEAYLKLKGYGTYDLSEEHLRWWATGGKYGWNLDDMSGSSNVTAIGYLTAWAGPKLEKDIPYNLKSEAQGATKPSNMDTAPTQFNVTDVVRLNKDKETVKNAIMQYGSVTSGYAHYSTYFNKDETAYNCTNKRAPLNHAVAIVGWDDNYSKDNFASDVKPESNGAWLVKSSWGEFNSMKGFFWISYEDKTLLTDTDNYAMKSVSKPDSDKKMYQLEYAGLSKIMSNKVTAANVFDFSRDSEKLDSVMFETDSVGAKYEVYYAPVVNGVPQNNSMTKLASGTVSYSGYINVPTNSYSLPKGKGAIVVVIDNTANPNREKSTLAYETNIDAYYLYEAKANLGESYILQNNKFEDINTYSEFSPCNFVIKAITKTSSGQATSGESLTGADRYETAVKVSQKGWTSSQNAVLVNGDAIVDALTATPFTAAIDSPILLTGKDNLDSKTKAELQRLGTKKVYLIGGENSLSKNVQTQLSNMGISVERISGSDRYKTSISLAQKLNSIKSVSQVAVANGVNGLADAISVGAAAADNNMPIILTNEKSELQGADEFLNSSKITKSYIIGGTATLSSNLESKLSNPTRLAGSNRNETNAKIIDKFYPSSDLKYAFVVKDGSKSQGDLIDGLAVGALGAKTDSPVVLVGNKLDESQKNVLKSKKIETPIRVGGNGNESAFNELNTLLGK

[3] = target: T2, Cell surface protein (Clostridium difficile (strain 630)); assay: Binding affinity to Clostridium difficile 630 higher molecular weight cwp84 by Western blot analysis
[4] = target: T2, Cell surface protein (Clostridium difficile (strain 630)); assay: Binding affinity to Clostridium difficile 630 cwp84 at lower band by Western blot analysis

CCOC(=O)/C=C/C(=O)N[C@@H](CC(C)C)C(=O)N[C@@H](CCCNC(=N)N)C(=O)NCCOCCOCCOCCNC(=O)CCCC[C@@H]1SC[C@@H]2NC(=O)N[C@@H]21
inhibition [1]: inactive

O=C(CCCC[C@@H]1SC[C@@H]2NC(=O)N[C@@H]21)NCCOCCOCCOCCNC(=O)[C@H](CO)NC(=O)CCl
inhibition [1]: Active

CCOC(=O)/C=C/C(=O)N[C@@H](C)C(=O)NCCOCCOCCOCCNC(=O)CCCC[C@@H]1SC[C@@H]2NC(=O)N[C@@H]21
inhibition [1]: inactive

CC(C)C[C@H](NC(=O)CCl)C(=O)N[C@@H](CCCNC(=N)N)C(=O)NCCOCCOCCOCCNC(=O)CCCC[C@@H]1SC[C@@H]2NC(=O)N[C@@H]21
inhibition [1]: Active
Activity [2]: Active
Activity [3]: Active

C[C@H](NC(=O)CF)C(=O)NCCOCCOCCOCCNC(=O)CCCC[C@@H]1SC[C@@H]2NC(=O)N[C@@H]21
inhibition [1]: inactive

C[C@H](NC(=O)CCl)C(=O)NCCOCCOCCOCCNC(=O)CCCC[C@@H]1SC[C@@H]2NC(=O)N[C@@H]21
inhibition [1]: Active

O=C(CCCC[C@@H]1SC[C@@H]2NC(=O)N[C@@H]21)NCCOCCOCCOCCNC(=O)[C@H](CO)NC(=O)CF
inhibition [1]: inactive

CCOC(=O)/C=C/[C@H](CO)NC(=O)[C@H](Cc1ccc(O)cc1)NC(=O)[C@H](CCCCNC(=O)CCCC[C@@H]1SC[C@@H]2NC(=O)N[C@@H]21)NC(C)=O
inhibition [1]: Active
Activity [4]: Active
Activity [3]: inactive

N=C(N)NCCC[C@H](NC(=O)CCl)C(=O)NCCOCCOCCOCCNC(=O)CCCC[C@@H]1SC[C@@H]2NC(=O)N[C@@H]21
inhibition [1]: Active

CCOC(=O)/C=C/C(=O)N[C@@H](CCCNC(=N)N)C(=O)NCCOCCOCCOCCNC(=O)CCCC[C@@H]1SC[C@@H]2NC(=O)N[C@@H]21
inhibition [1]: inactive

CCOC(=O)/C=C/C(=O)N[C@@H](CO)C(=O)NCCOCCOCCOCCNC(=O)CCCC[C@@H]1SC[C@@H]2NC(=O)N[C@@H]21
inhibition [1]: inactive

CCOC(=O)/C=C/[C@H](CO)NC(=O)[C@H](CCCCN)NC(=O)[C@@H](NC(=O)[C@H](CCC(=O)O)NC(=O)[C@H](CC(C)C)NC(C)=O)[C@@H](C)O (Ac-LETK-X1)
inhibition [1]: Active

N=C(N)NCCC[C@H](NC(=O)CF)C(=O)NCCOCCOCCOCCNC(=O)CCCC[C@@H]1SC[C@@H]2NC(=O)N[C@@H]21
inhibition [1]: inactive

CC(C)C[C@H](NC(=O)CF)C(=O)N[C@@H](CCCNC(=N)N)C(=O)NCCOCCOCCOCCNC(=O)CCCC[C@@H]1SC[C@@H]2NC(=O)N[C@@H]21
inhibition [1]: inactive

CCOC(=O)/C=C/[C@H](CO)NC(=O)[C@H](CC(C)C)NC(=O)[C@H](CCCCNC(=O)CCCC[C@@H]1SC[C@@H]2NC(=O)N[C@@H]21)NC(C)=O
inhibition [1]: Active
Activity [4]: Active
Activity [3]: inactive
